Here are results for 37 variants from the RNAGym collection of RNA variant scans (doi:10.1126/science.aae0568).

The labels stand for the following.
B1: tRNA (parent)
chain: GUUCCGUUGGCGUAAUGGUAACGCGUCUCCCUCCUAAGGAGAAGACUGCGGGUUCGAGUCCCGUACGGAACG

Fewer inactive variants are shown than the library holds.

Variants of B1 are the subject of this series. Put plainly: yeast fitness relative to wild type (ratio to wild type); higher = fitter; tRNA-Arg(CCU), competitive growth, 37 C, YPD. In outline: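 Amplicons of the tRNA-Arg(CCU) gene were sequenced, 100-nucleotide paired-end, from the start population and from each end population of a pooled yeast competition. The competition, in six parallel replicates, lasted 24 hours in YPD at 37°C. Fitness relative to wild type was calculated from changes in genotype frequencies. Genotypes had to have ≥ 100 starting reads, and estimates < 0.5 were set to 0.5.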
In the case of GUUCCGUUCGCGUGAUGGUAACGCGUCUUCCUCCUCAGGAGAAGGCUGCGGGUUCGAGUCCCGUACUGAACG, the yeast fitness was at most 0.5. The value for GUUCCGUUGGCGUAAUGGUGACGCGUCUCUCUCCUAAGGAGAAGGCUGCGGGUUCGAGUCCCGUACGGAACG was 0.524; that for GUUCCGUUCGCGUAAUGGUAACGCGUCUCCCUCCAAAGGAGAUGACUGCGGGUUCGAGUCCCGUACGGAACG was at most 0.5; that for GUUCCAUUGGCGUUAUGGUAACGCGUCUCCCUCCUAAGGAGAAGACUGCGGGUUCGGGUCCCGGACGGAACG was at most 0.5.

As for GUUCCGUUCGCGUGAUGGUAACGCGUCUCCCUCCUAAGGAGAAGACUGCGGGUUCGAGUCCCGUACGGAACG, the yeast fitness turned out to be 0.579. With GUUCCGUUGGCGUAAUGGUAACCCGGCUCCCUGCUAAGGAGAAGCCUGCGGGUUCGAGUCCCGUACGGAACG, the yeast fitness was at most 0.5. The value for GUUCUGUUGGCGUAAUGGUAUCGCGUCUCGCUCCUAAGGAGAAGACUGCGGGUUCGACUCCCGUACGGAACG was at most 0.5; that for GUUCCGUUGGCGUAACGGUAACGCGUCUCCCUCCUAAGGAGAAGACCGCGGGUUCGAGUCCCGUACGGAACG was 0.899; that for GUUCCGUUGGAGUAAUGGUAAUGCGUCUCCCUCCUAAGCAGAAGACAGCGGGUUCGAGUCCCGUACGGAACG was at most 0.5. With GUUCCGCUGGCGUAAUGGUAACGCGUCUCCCUCCUAAGGAGAAGACUGCGGGUUCGAGUCCCGUGCGGAACG the figure was 0.95; with GUUCCGUUGGCGUAAUGGUAACGCGUCUCCCUCCUAAGGAGAAGACAGCGGGUUCGAGUCACGUACGGAACG, 0.769.

Turning to GUUCCGUUGGCGUAAUGGUAACGCGUCUCCCCCCUAAGGAGAAGACAGCGGGUUCGAGUCCCGUACGGAACG, the yeast fitness was determined as 0.9. With GUUCCGUUGGCGUAAUGGUAACGCGUCUCCCUCCUAAGGAGAAGACUGCGGGUUCGGGUCACGUACGGAACG the figure was 0.688; with GUUCCGUUGGCGUAAUGGUAACGCGUCUCCCUCCUGAGGAGAAGACUGCGGGUUCGAGUACCGUACGGAACG, 0.575. With GUUCCGUCGGCGUAAUGGUAACGCGUCUCCCUCGUAAGGAGAAGACUGCGGGUUCGAGUCCCGUACGGAACG the figure was 0.574. With GUUUCGUUGGCGUAAUGGUAACGCGUCUCCCUUCUAAGGAGAAAACUGCGGGUUCGAGUCCCGUACGGAACG the figure was at most 0.5; with GUUCCGUUGGCGUAAUGGUAACGCGUAUCCCUCCCAAGGAGAAGACUGCGGGUUCGAGUCCCGAACGGAACG, at most 0.5. For the variant GGUUCGUUGGCGUAAUGGUAACGCGUCUCCCUCCUAAGGAGAAGACUGCGGGUUCGAGUGCCGUACGGAACG, the yeast fitness is 0.54.

Consider GUUCCGUUACCGUAAUGGUAACGCCUCUCCCUUCUAAGGAGAAGACUGCGGGUUCGAGUCCAGUAUGGAACG, for which the yeast fitness was at most 0.5. On to GUUCCGUUGGAGUAAUGGUAACGCGUGUCCCUCCUAAGGAGAAGACUGCGGGUUCGAGUCCCGAGCUGAACG, for which the yeast fitness is at most 0.5. GUUACGUUGGCGUAAUGGUAGCGCGUCUCCCUCCUAAGGAGAAGACUGGGGGUUCGAGUCCCCUACGGAACG: the yeast fitness was determined as 0.538.

For the variant GUUUCGUUGGCGUAAUGGUCACGCGUCUCCCUCCUAAGGAGAAGAUUGCGGGUUCGAGUCCCGUACGGAGCG, the yeast fitness is at most 0.5. With GUUUCGUUGGCGGAAUGGUAACGCGUCUUCCUCUUAAGGAGAAGACUGCGGGUUCGAGUCCCGUACGGAACG, the yeast fitness was at most 0.5.

With GUUCCGUUAGCGUAAUGGUAACGCGUCUCCCUCCUAAGGAGAAGACUGGGGGUUCGAGUCCCGUACGGAACG, the yeast fitness was determined as 0.896. Take GUUCCGUUGGCGUAAUGGUAACGCGUCCCCCUCCUAAGGAGAAGACUGCGGGUUCGAGUCCCAUACGGAGCG: the yeast fitness is 0.685. With GUUCCGUUGGCGUAAUGGUAACGCGUCUCCCUCCUAAGAAGAAGACCGCGGGUUCGAGUCCCGUACGGAACG the figure was 1; with GUUCCCUUGGCGUAAUGGUAACGCGUCUCCCUUCUAAGGAGAAGACUGCGGGUUCGAGUCCCGUACGGAACG, 0.644.

Turning to GUUCCGUUGGCGUAAUGGUAACGUGUCUCCCUCCUAAGGAAAAGACUGCGGGUUCGAGUCCCGUACGAAACG, the yeast fitness is at most 0.5.

For GUCCCGUUGGCGUAAUGGUAACGCGUCUCCUUCCUAAGGAGAAGACUGCGGGUUCGAGUCCUGUACGGAACG, the yeast fitness turned out to be 0.804. As for GUUCCCUUGGCGUAAAGCUAAGGCGUCUCCCUCCUAAGGAGAAGACUGCGGGUUCGAGUCCCGUACGGAACG, the yeast fitness worked out at 0.615. The value for GUUCCGUUGGCGUAAUGGUAACGCGUGUCCCUCCUAAGGAGAAGACUGUGGGUUGGAGUCCCGUACGGAACG was at most 0.5; that for GUUCCGUUGGAGAAAUGGUGACGCGUCUCCCUCCUAAGGAGAAGACUGCGGGUUCGAGUCCCGUACGGAACG was 0.561. The value for GUUCCGUUGGCGUAAUGGUAACGCGUCUCCCUCAUAAGGAGAAGACUGCGGGUUCGAGUCCCGCACGGAACG was 0.834.

Regarding GUUCCGUUGGCGUAAUGGUAACGCGUCUUCCUCCUAAGGAGAAGACUGCGAGUUCGAGUCCCGUACGGAACG, the yeast fitness is 0.883. The value for GUUCCGUUGGCGUAAUGGUAACGCGUCUCCCUCCUGAGGAGAAGACAGCGGGUUCGAGUCCCGUACCGAACG was at most 0.5; that for GUUCCGUUAGCGAAAUGGUAACGCGUCUCCCUCCUAAGGAGAAGACUGCGGGUUCGAGUCCCGUACGGAACG was 1.03.

For the variant GUUCCGUUGGCGUAGUGGUAACGCGUCUCCCUCUUAAGGUGAAGACUGCGGGUUCGAGUCCCGUACGGAACG, the yeast fitness is at most 0.5.
